Screening data deposited in PubChem by several laboratories.
Lmaj promast – inhibitors of Leishmania major promastigote growth. Leishmania major promastigotes, resazurin fluorescence viability. inhibition, % at 10 µM. 200,000 compounds, 9% hits. AID 1063; in the data active means inhibition above about 50%;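 further: promastigotes grown with compound for 44 hours at 28 °C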
RAM inhibit – yeast RAM network inhibition; inhibition, % at 50 µM; AID 868; 190,000 compounds, 1.8% hits; S. cerevisiae dse1pr::URA3 reporter, 5-FOA growth OD615, 2 d; analog-sensitive cbk1-as2 kinase mutant strain;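 active means inhibition above a set limit, 3 SD over mean compound inhibition, cut at about 8.4% in these data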;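 further: 0% = DMSO-only wells with no growth and 100% = 10 µM 1-NA-PP1 full growth; inhibition rescues growth on 5-FOA so higher OD means more RAM inhibition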
WT yeast gro inh – growth inhibition of WT yeast, mitochondrial fusion screen; 190,000 compounds, 2.1% hits; inhibition, % at 10 µM; mitochondrial fusion phenotypic screen, WT strain; in the data active means inhibition above about 58%; tested in S. cerevisiae
ABCG2 inh – blocks JC-1 efflux by human ABCG2 transporter. IgMXP3 cells, flow cytometry. 190,000 compounds, 0.1% hits. Q9UNQ0. AID 1325. inhibition, % at 6.6 µM;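 active means inhibition above 80%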;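 further: 0% = DMSO and 100% = nicardipine control wells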
Target sequence (Q9UNQ0 whole entry, looked up): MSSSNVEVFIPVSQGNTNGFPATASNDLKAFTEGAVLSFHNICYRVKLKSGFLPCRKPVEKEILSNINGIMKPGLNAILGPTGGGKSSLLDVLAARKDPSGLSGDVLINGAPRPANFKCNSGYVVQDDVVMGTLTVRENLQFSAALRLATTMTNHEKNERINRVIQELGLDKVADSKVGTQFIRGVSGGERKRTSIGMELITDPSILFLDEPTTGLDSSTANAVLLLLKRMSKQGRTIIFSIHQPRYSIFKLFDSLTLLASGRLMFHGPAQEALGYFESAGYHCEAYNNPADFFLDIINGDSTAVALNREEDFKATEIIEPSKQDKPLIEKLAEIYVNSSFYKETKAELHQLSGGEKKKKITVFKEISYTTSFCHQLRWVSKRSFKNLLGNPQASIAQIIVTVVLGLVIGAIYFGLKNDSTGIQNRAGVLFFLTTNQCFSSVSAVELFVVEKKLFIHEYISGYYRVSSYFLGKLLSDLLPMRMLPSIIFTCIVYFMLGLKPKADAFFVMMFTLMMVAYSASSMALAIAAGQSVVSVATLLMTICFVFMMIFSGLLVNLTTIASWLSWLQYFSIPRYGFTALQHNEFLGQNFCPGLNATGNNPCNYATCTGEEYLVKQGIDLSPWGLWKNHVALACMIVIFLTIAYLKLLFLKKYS
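Test system: IgMXP3 cells (ABCG2) mixed with DDAO far-red-labelled CCRF-Adr cells (ABCB1). Reagent: JC-1 transporter substrate. Compound dosing: single test compound dose, 6.6 µM final. Times: 10 min compound exposure, 25 °C. Detection: flow cytometry of retained JC-1 fluorescence. Read-out basis: efflux inhibition in percent versus controls. Controls: nicardipine and DMSO wells.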
ABCB1 inh – human ABCB1 inhibition, ABCG2 as counter-screen; P08183; CCRF-Adr cells, JC-1 efflux, flow cytometry; inhibition, % at 6.6 µM; 190,000 compounds, 0.067% hits; AID 1326; in the data active means inhibition above about 40%;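 further: 0% = vehicle and 100% = reference inhibitor; higher value means more JC-1 retained so stronger ABCB1 efflux block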
The depositor's hits bear a star; · = not tested or not shown. Compounds with a hit are over-represented: about 12% of the library has one in this group of screens.

SMILES | Lmaj promast | RAM inhibit | WT yeast gro inh | ABCG2 inh | ABCB1 inh
Cc1ccc2[nH]c(=O)c(CN(CC3CCCO3)C(=S)Nc3ccccc3)cc2c1 (stereo not given) | 54* | 4 | 16 | 1 | 1
O=C(O)c1ccc(Nc2nc3c(s2)CCCC3)cc1 | 7 | 3 | -42 | -1 | 1
Cc1ccc(C)c(N2CCN(C(=O)c3ccc(NS(=O)(=O)c4c(C)noc4C)cc3)CC2)c1 | 93* | 4 | 14 | 16 | 1
COC(=O)c1ccc2c(=O)n(Cc3ccco3)c(SCC(=O)Nc3ccc(C)c(Cl)c3)nc2c1 | -2 | 2 | 17 | 0 | 0
Cc1cc(C)cc(OCC(=O)N2N=C(c3cccnc3)CC2(O)C(F)(F)F)c1 (stereo not given) | 1 | 0 | 5 | 24 | 1
Oc1ccc2ccccc2c1C=NCc1cn2ccsc2n1 | 95* | -1 | 14 | 3 | -2
COc1ccc(C/C(=N\O)c2ccc(OC)cc2)cc1 | 7 | 0 | · | 1 | 0
CCN(CC)CCn1c(NCc2nc3ccccc3n2Cc2ccccc2)nc2ccccc21 | 100* | 0 | 12 | 2 | 3
CC(=O)N(C)c1ccc(NC(=O)Nc2ccc(C)cc2)cc1 | 2 | 2 | 5 | 4 | 0
O=S(=O)(c1ccc(NC(=S)N/N=C/c2c3ccccc3cc3ccccc23)cc1)N1CCOCC1 | 95* | 7 | 5 | -12 | -2
NC(=O)C1CCN(CC(=O)Nc2cccnc2Cl)CC1 | -5 | 1 | -4 | 13 | 1
CCC(=O)C1=C(O)C(c2cccc(Oc3ccccc3)c2)CCC1=O (stereo not given) | -7 | 0 | 63* | 9 | 0
O=C(NC1CCCCC1)C(c1cccnc1)N(C(=O)c1ccc(Cl)nc1)C1CCCCC1 (stereo not given) | 56* | 1 | -11 | -1 | 1
Cc1cc(C)n(/N=C/c2cc([N+](=O)[O-])ccc2O)c(=O)c1 | -4 | -1 | -28 | 5 | 1
Cc1cccc(N2CCN(C(=O)c3cc(S(=O)(=O)N(C)C)ccc3N3CCCC3)CC2)c1C | 54* | 3 | 7 | -1 | 4
COc1cc(OC)cc(C(=O)Nc2nnc(NC(=S)Nc3ccccc3)s2)c1 | 55* | 4 | 27 | -7 | -1
O=C(CSc1nnc(-c2ccncc2)o1)NCc1ccccc1 | 50* | -1 | -9 | 11 | 1
O=C(O)c1ccc(C2NCC(c3ccccc3Cl)c3c2[nH]c2ccccc32)cc1 (stereo not given) | -5 | 2 | -4 | -3 | 0
CC(=O)Nc1ccc(N=Cc2ccc[nH]2)cc1 | -4 | -1 | 3 | 0 | 0
Cc1cc(C)nc(/N=C(\N)Nc2ccc(S(=O)(=O)Nc3nccc(C)n3)cc2)n1 | -12 | -1 | -1 | 1 | 0
CC(C)C(C(=O)NCC1CCCO1)N(Cc1cccs1)C(=O)CNS(=O)(=O)c1ccccc1 (stereo not given) | -3 | 1 | 5 | 0 | 1
O=C(N/N=C/c1ccc(OC(F)F)cc1)c1cccc(S(=O)(=O)N2CCOCC2)c1 | 0 | 1 | -4 | 1 | 0
O=C1Nc2ccccc2/C1=C/c1cccnc1 | 78* | 0 | -1 | 3 | 1
COc1cccc(NCc2cc(=O)oc3cc(-c4ccccc4)c(O)cc23)c1 | 24 | 7 | 18 | 0 | 0
O/N=C/c1ccn(-c2ccc(Br)cc2)c1 | 92* | 0 | 3 | 7 | 0
SMILES | Lmaj promast | RAM inhibit | WT yeast gro inh | ABCG2 inh | ABCB1 inh
COc1cccc(CNC(=O)CCC2CCCN(C(=O)c3cc(C4CC4)[nH]n3)C2)c1 (stereo not given) | 5 | 0 | -2 | 1 | 2
Cc1ccc(CNC(=O)CCNC(=O)c2ccco2)cc1 | -5 | 0 | 95* | 6 | 2
COc1ccc(CNC(=O)c2ccc(N3CCOCC3)c([N+](=O)[O-])c2)cc1 | 0 | 0 | 14 | 9 | 2
COc1ccc(CCNC(=S)Nc2cc(C)ccc2C)cc1 | 9 | 0 | 63* | 4 | 1
CC1CCCN(C(=O)Cc2cn(Cc3cccc(Cl)c3)c3ccccc23)C1 (stereo not given) | 97* | 6 | 73* | 13 | 3
CC(=O)NS(=O)(=O)c1ccc(N=c2ssc3c2-c2ccc(C)cc2NC3(C)C)cc1 | -3 | 6 | 5 | -2 | 0
CC1=CCC[C@@H]2[C@@](C)(CC/C(C)=C/C(=O)O)[C@H](C)CC[C@@]12C | -7 | 7 | 73* | 5 | 0
Cc1ccc2oc(=O)n(CCOc3ccccc3C)c2c1 | 4 | 3 | 6 | 21 | 1
COCc1cc(C)nc(Oc2ccccc2)c1C#N | -9 | 1 | -11 | 2 | 0
Oc1ccc(N=Nc2c(O)ccc3ccccc23)cc1 | 19 | 5 | 98* | -8 | -2
Cc1ccc2oc(-c3cccc(NC(=O)/C=C/c4cccc([N+](=O)[O-])c4)c3C)nc2c1 | 1 | 1 | 0 | 2 | 0
C/C(=N\NC(=S)NC1CCCCC1)c1c(F)cccc1F | 16 | 2 | 74* | 29 | 0
CC(C)CCC(CC(C)O)c1n[nH]c(=S)n1-c1ccccc1 (stereo not given) | 3 | 1 | 4 | -6 | -1
COc1ccc2cc(CN(CCc3ccccc3)Cc3nnnn3CC3CCCO3)c(=O)[nH]c2c1 (stereo not given) | 100* | 1 | -7 | 30 | 1
CC1CN(C(=O)c2ccccc2)C(=Nc2cccc(S(=O)(=O)N(C)C)c2)S1 (stereo not given) | 83* | -2 | -5 | 1 | 0
O=C(Oc1ccccc1/C=C\C(=O)c1cc2ccccc2o1)c1cccc(F)c1 | 79* | 10* | 38 | 38 | -1
CCOC(=O)c1c(/N=C/N(C)C)sc(/C=N/Nc2ccccc2)c1-c1ccc(Cl)cc1 | 94* | 4 | -27 | -21 | -2
O=C(Nc1ccc2ncccc2c1)c1cc(Cl)ccc1Cl | 16 | 2 | -2 | 0 | 0
c1cncc(Nc2nc(-c3cccs3)cs2)c1 | 13 | 2 | 2 | 0 | 0
COc1ccc(CCN(C)CC(O)c2ccccc2)cc1OC (stereo not given) | 1 | 1 | -1 | 7 | 1
COC(=O)c1ccccc1NC(=O)CSCC(=O)Nc1ccc(F)cc1 | -2 | 1 | 40 | 3 | 1
C#CCOc1ccc(Cl)cc1/C=N/O | -1 | 0 | 31 | 2 | 1
COc1cc(/C=N/NC(=O)C(Cc2c[nH]c3ccccc23)NC(=O)OCC(C)C)cc([N+](=O)[O-])c1OCc1ccccc1 (stereo not given) | 91* | 6 | -9 | 2 | 0
Cc1ccc(C(=O)N2CCCC2)cc1S(=O)(=O)Nc1cccc(C)c1C | 1 | -2 | -1 | 2 | 0
Brc1cnc(N2CCCC2)nc1N1CCOCC1 | 3 | 3 | 55 | 4 | 1
